# Bioassay records as filed in PubChem BioAssay.
# Sampled rows, rich in hits. Any-hit rate of the full collection: about 4.3%.
# BB579 growth dn: yeast BB579 growth reduction in restrictive medium; inhibition, % at 10 µM; AID 804; actives 0.51% (n = 140,000); S. cerevisiae BB579 growth, OD615, 48 h;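 active = inhibition above a set limit, 3 SD over the mean compound inhibition, cut at about 44% in these data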
#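 Detection: OD615 turbidity measurement; Material: Saccharomyces cerevisiae DeaD strain BB579, replicative lifespan model yeast; Timing: 48 h exposure, 30 °C; Doses: single 10 µM dose; Medium: CSMM-D restrictive synthetic medium containing dextrose (glucose); Controls: amphotericin B at 10 µg/mL as positive control.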
# Yeast life ext: extends the lifespan of yeast. AID 775. inhibition of the nicotinamide effect, % at 10 µM. actives 0.68% (n = 130,000). S. cerevisiae growth with nicotinamide, OD615; deaD strain in restrictive glucose medium;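 active = inhibition above a set limit, placed 3 SD over the median of all compounds, cut at about 26% in these data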;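 also: 0% = nicotinamide-treated wells and 100% = cells grown without nicotinamide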
#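 Test system – modified budding yeast, DeaD strain · Compound – single dose 10 µM compound, 0.25% DMSO · Times – culture preincubation 4 h, compound exposure 48 h, both 30 °C · Detection – optical density (absorbance) at 615 nm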
# WT yeast gro inh: growth inhibition of WT yeast, mitochondrial fusion screen; mitochondrial fusion phenotypic screen, WT strain; actives 2.1% (n = 190,000); inhibition, % at 10 µM; in the data active = inhibition above about 58%; tested in S. cerevisiae
# RAM network inh: yeast RAM network inhibition | S. cerevisiae dse1pr::URA3 reporter, 5-FOA growth OD615, 2 d; analog-sensitive cbk1-as2 kinase mutant strain | inhibition, % at 50 µM | actives 1.8% (n = 190,000);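 active = inhibition above a set limit, 3 SD over mean compound inhibition, cut at about 8.4% in these data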;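 also: 0% = DMSO-only wells with no growth and 100% = 10 µM 1-NA-PP1 full growth; inhibition rescues growth on 5-FOA so higher OD means more RAM inhibition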
# An asterisk follows results filed as active; . = no result given.
SMILES,BB579 growth dn,Yeast life ext,WT yeast gro inh,RAM network inh
CCC(CO)[n+]1c(C)cc(/C=C2\Sc3ccccc3N2Cc2ccccc2)cc1C (centres undefined),-17,0,59*,2
CN1/C(=N\O)c2cccc3cccc1c23,10,-16,20,1
Cc1ccc(NC(=S)NCC(C)CSc2ccc(Cl)cc2)cc1 (centres undefined),.,.,81*,2
Cc1cc(Cl)ccc1OCC(=O)NCCCCc1ccccc1,-10,-7,63*,4
CCOC(=O)C1=C(CC)Nc2ccccc2N/C1=N\S(=O)(=O)c1cc(Br)ccc1Br,.,.,32,5
CC1=NOC(=O)/C1=C/c1ccc(N(C)C)cc1,-24,1,11,1
O=c1c2ccccc2n(Cc2ccc(F)cc2)c(=O)n1C1CCCC1,-21,-13,77*,2
O=C(COc1ccc(Cl)cc1Cl)NCc1ccncc1,-16,-21,4,0
COc1ccccc1-c1nnc(SCC(=O)NCc2c(C)c(Cl)cc(C(C)C)c2O)o1,-38,-10,78*,5
O=c1oc2ccccc2c(Cl)c1CN1CCCCC1,.,.,-2,2
CC(C)(O)C#Cc1ccc(CN2CCN(C3CCCCC3)C(CCO)C2)s1 (centres undefined),.,.,0,1
CCCCCCNC(=O)C(C#N)c1nc2ccccc2nc1N1CCOCC1 (centres undefined),-44,-9,8,9.7*
CC1=NOC(=O)/C1=C\c1ccc(-c2ccc(Br)cc2)o1,.,.,75*,6
COc1ccc(CC(=O)Nc2cccc(-c3ccc4nncn4n3)c2)cc1OC,.,.,-6,4
COc1cccc(C(=O)NNC(=O)Cc2cccs2)c1,.,.,5,1
CCOC(=O)c1cnc(-n2nc(C)cc2C)nc1N(CC)CC,-70,-5,70*,0
CC(C)NC(=O)c1onc(CSc2cccc(Cl)c2)c1C(=O)O,-33,-2,16,0
Cc1cc(C)nc(N2CCC(C(=O)N3CCN(c4cc(Cl)ccc4C)CC3)CC2)n1,5,-19,72*,0
c1ccc2[nH]c(NCc3ccc4c(c3)OCO4)nc2c1,.,.,-11,2
COc1cccc2c(=O)c3c(cnn3C)n(C)c12,74*,-20,4,-1
C=CCn1c(SC(C)CC)nc(O)cc1=O (centres undefined),9,3,-4,1
CC(C)(C)c1[nH]nc2c1C(c1cccnc1)C(C#N)=C(N)O2 (centres undefined),1,-18,-4,0
O=S(=O)(Nc1ccccc1)c1ccc(F)cc1,-14,2,8,2
O=c1c2ccc([N+](=O)[O-])cc2ncn1Cc1ccccc1C(F)(F)F,.,.,-11,3
CCOC(=O)c1cc2sc(C)cc2n1CCCN1C(=O)c2ccccc2C1=O,-35,-16,9,11*
SMILES,BB579 growth dn,Yeast life ext,WT yeast gro inh,RAM network inh
CCOc1ccc(-c2nc(-c3ccc(OC)cc3)no2)cc1OCC,-66,-3,10,9.1*
Cc1ccc(C(C)C)c(OCCNC(=S)Nc2cccc3ccccc23)c1,5,-14,72*,6
CC(C)CC(=O)NC(=S)N(Cc1ccccc1)Cc1ccccc1,-29,8,64*,2
COc1ccc(/C=C(\C#N)c2n[nH]c(Cn3cncn3)n2)cc1,.,.,4,1
Cc1nn(C(C)(C)C)c(OC(=O)C2CCCC2)c1S(=O)(=O)c1ccccc1,-52,-7,-7,6
CCC1=[N+](C)c2cccc3cccc(c23)N1C,.,.,59*,2
Cc1ccc(NC(=O)C2C(c3ccccc3)C=CC(c3ccccc3)C2C(=O)O)cc1 (centres undefined),-19,30*,9,1
COc1ccc(S(=O)(=O)N2c3cc(C)ccc3OCC2C(C)(C)C)cc1 (centres undefined),-73,5,1,5
O=C(C(=O)N1CCN(c2ccc(F)cc2)CC1)c1c[nH]c2ccccc12,.,.,8,10*
c1ccc(-c2nc(CSc3nnc(-c4cccs4)o3)cs2)cc1,-44,-9,19,9.9*
CC12CCC(O)CC1=CCC1C2CCC2(C)C1CCC21CCC(=O)O1 (centres undefined),-4,10,75*,4
COC(=O)Cn1c(=NC(=O)c2nc3ccccc3s2)sc2cc(S(N)(=O)=O)ccc21,-37,2,0,8.6*
CN(C)C(=O)/C(C#N)=C\c1cc(Br)c(Sc2ccc(Cl)cc2)o1,-19,1,88*,7
Cc1cc(/C=N/n2cnnc2)c(C)n1-c1ccc(OCc2ccc(Cl)cc2)cc1,8,-7,66*,1
Cc1c(/C(O)=C2/C(=O)C(=O)N(Cc3cccnc3)C2c2ccccn2)cnn1-c1ccccc1 (centres undefined),.,.,-3,0
CCOc1ccc(NC(=O)COC(=O)C2(C)CC2(Cl)Cl)c([N+](=O)[O-])c1 (centres undefined),.,.,57,9.1*
O=C(ONc1ccc(N=NC(=O)c2ccccc2O)cc1)c1ccccc1,-16,4,38,2
O=C(OCc1ccc(C(=O)c2ccccc2)cc1)c1cccc(-c2nnc(-c3ccccc3)o2)c1,-59,0,2,5
COc1ccc(NC(=O)COC(=O)c2c3c(nc4ccccc24)CCCC3)cc1Cl,-63,-10,63*,1
COc1cc(-c2nc(C)c(C(C)=O)n2O)ccc1OCC(=O)Nc1ccc(Cl)cc1,.,.,46,-1
O=C1c2ccccc2C(Nc2ccc3c(c2)OCCO3)N1c1ccccn1 (centres undefined),-15,36*,20,1
CC(C)N1C(=O)/C(=C\c2nc3ccccc3c(=O)[nH]2)c2ccccc21,-82,0,38,4
O=C(COC(=O)c1sc2ccccc2c1Cl)Nc1ncc(Cl)cc1Cl,-3,0,6,3
COc1cc(S(=O)(=O)Nc2cccc(C)c2)ccc1NC(=O)c1ccncc1,-12,-1,5,3
Cc1nc2ccc(Nc3ccncc3)cc2s1,.,.,2,2
SMILES,BB579 growth dn,Yeast life ext,WT yeast gro inh,RAM network inh
CCc1nnc(NS(=O)(=O)c2ccc(N3C(=O)c4ccc(C(=O)O)cc4C3=O)cc2)s1,.,.,-8,5
CCCC(=O)Nc1ccccc1-c1nnn(CC(=O)Nc2ccc(OC)cc2)n1,-78,-1,3,3
O=C(Nc1ccc([N+](=O)[O-])cc1)Nc1ccc(N2CCOCC2)c2nonc12,.,.,79*,1
C=CCC1(C#N)C(SC)=NC2=C(C(=O)CC(C)(C)C2)C1c1ccc(Br)cc1 (centres undefined),-3,0,74*,2
CCSc1nnc(NC(=O)CSc2nc(C)cc(C)n2)s1,-39,36*,3,2
O=C(CSc1nc2ccccc2s1)Nc1ccc(Cl)c(S(=O)(=O)N2CCOCC2)c1,-51,3,34,9.9*
O=C(NCc1cccs1)c1cc(-c2ccccc2)nc2ccccc12,-26,-5,-5,4
CCCC1COC(Cn2cncn2)(c2ccc(C)cc2)O1 (centres undefined),94*,-20,-46,-1
Cc1cc(C)cc(OCCCOc2cccc3cccnc23)c1,32,-14,66*,1
COc1ccc(C)cc1NC(=O)COC(=O)Cc1ccc(-c2ccccc2)cc1,-3,-2,47,9.6*
Cc1cc(=O)oc2cc(OCC3CC(c4ccc(Cl)cc4)=NO3)ccc12 (centres undefined),-88,-3,65*,3
Cc1nc(N/C(N)=N/S(=O)(=O)c2ccc([N+](=O)[O-])cc2)nc2ccccc12,-9,-4,9,3
Cc1ccccc1-n1cnnc1SCC(=O)Nc1cccnc1Cl,.,.,-2,1
